Source: PubChem BioAssay
TCR-CD3 inh – inhibitors of human TCR-CD3 interaction. inhibition, % at 9.4 µM. TAMRA-labeled TCR probe fluorescence, biochemical. actives 0.37% (n = 360,000); in the data active = inhibition above about 19%;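 also: recombinant mutant TCR 2C K166C tagged with TAMRA read by polarization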
SIAE primary – blocks human sialic acid acetylesterase; Q9HAT2; SIAE FP-Rh probe binding, fluorescence polarization; inhibition, % at 9.66 µM; actives 0.69% (n = 370,000); AID 1053197;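 active = inhibition above a cutoff: mean of compounds within the control limits plus 3 SD of those, cut at about 17% in these data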
PRMT1 inh – inhibitors of human PRMT1; AID 652257; recombinant PRMT1, activity-based probe fluorescence polarization; Q99873; inhibition, % at 2.79 µM; actives 1.3% (n = 370,000);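 active = inhibition above about 21% made by adding two undisclosed values, limit read from the data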
Target sequence (Q99873 whole entry, looked up): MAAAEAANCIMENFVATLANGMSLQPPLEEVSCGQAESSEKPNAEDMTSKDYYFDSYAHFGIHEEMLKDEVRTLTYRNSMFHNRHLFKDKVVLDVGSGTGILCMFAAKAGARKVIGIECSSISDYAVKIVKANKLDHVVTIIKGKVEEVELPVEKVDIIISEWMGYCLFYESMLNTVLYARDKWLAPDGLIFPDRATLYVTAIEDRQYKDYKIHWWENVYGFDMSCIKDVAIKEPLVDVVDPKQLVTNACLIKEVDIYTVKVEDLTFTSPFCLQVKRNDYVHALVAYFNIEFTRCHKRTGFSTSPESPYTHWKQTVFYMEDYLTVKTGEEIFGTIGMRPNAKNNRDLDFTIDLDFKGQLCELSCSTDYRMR
HTRA1 inh – inhibitors of human serine peptidase HTRA1; recombinant HTRA1, FP-rhodamine activity-based probe, fluorescence polarization; inhibition, % at 5.96 µM; actives 0.5% (n = 340,000); in the data active = inhibition above about 36%
ABHD4 inh – ABHD4 (mouse) inhibition, primary FP screen; inhibition, % at 8.92 µM; actives 0.54% (n = 370,000); purified mABHD4, FP-Rh probe fluorescence polarization; Q8VD66; AID 720543;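 active = inhibition exceeding the mean over every tested compound plus 3 SD, cut at about 30% in these data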
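Test system: mABHD4 protein | Buffer or medium: HEPES pH 7.0 buffer, 150 mM NaCl, 0.01% Pluronic F-127 | Probe or stimulus: FP-Rh fluorescent activity-based probe, added after compound pre-incubation | Timing: Pre-incubation 45 min, probe exposure 60 min, at 25 °C | Technique: Fluorescence polarization, excitation 525 nm, emission 598 nm, BODIPY TMR filters | Repeats: Single well per compound (singlicate)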
mABHD4 conf – confirmation of mouse ABHD4 inhibitors; AID 720658; purified mABHD4, FP-Rh probe fluorescence polarization; inhibition, % at 8.92 µM; actives 55% (n = 1,800); shares compounds with ABHD4 inh;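 active = mean inhibition across replicates above the hit cutoff set in the primary screen, cut at about 30% in these data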
SIAE inh conf – confirmation of human SIAE inhibitors. shares compounds with SIAE primary. SIAE FP-Rh activity-based probe, fluorescence polarization. inhibition, % at 9.66 µM. actives 13% (n = 2,300);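 active = mean inhibition of the replicates above the hit cutoff set in the primary screen, cut at about 17% in these data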;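 also: inhibitors lower polarization as more probe stays unbound to SIAE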
A number is an active result; . = inactive; / = not tested or not shown. This is a sample that favours compounds with a hit; in the whole collection about 2.6% have one here.

SMILES | TCR-CD3 inh | SIAE primary | PRMT1 inh | HTRA1 inh | ABHD4 inh | mABHD4 conf | SIAE inh conf
Fc1ccccc1-c1ccc(/C=N/Nc2nc3ccccc3[nH]2)o1 | . | 35 | . | . | 40 | 46 | 35
CC1(C)Oc2cc(N)c([N+](=O)[O-])cc2O1 | . | . | . | . | 41 | . | /
Nc1[nH]c(C(=O)c2ccccc2)c(-c2ccc(Cl)cc2Cl)c1C(=O)NCCc1c[nH]c2ccccc12 | . | 19 | . | / | 33 | . | .
O=C(O)c1cc(O)c2c(c1)C(=O)c1cc(O)cc(O)c1C2=O | . | . | . | . | 61 | 42 | /
CCOc1ccc(CCNC(=O)c2cc3ccsc3n2C)cc1OC | / | . | . | / | . | / | /
COc1ccc(S(=O)(=O)N(CC(=O)NCC2CCCO2)Cc2ccccc2)cc1 (stereo not given) | . | . | . | . | . | / | /
CN1CCS/C1=C/C=C1/SC(=S)N(Cc2ccccc2)C1=O | . | 22 | . | . | 86 | . | 22
COc1ccc2c(c1)c(/C=N/Nc1nc3ccccc3[nH]1)c(C)n2C | . | 32 | . | . | 33 | 59 | 30
COc1ccc(/C=N/c2c(-c3ccco3)nc3ccccn23)cc1OC | . | 25 | . | . | 44 | . | .
COc1cc2c3c(c1)/C(=C1/SC(NC(C)=O)=NC1=O)C(=O)N3C(C)(C)C=C2C | . | 25 | . | . | 38 | . | /
CCn1c(SCc2ccccc2Cl)nnc1-c1ccccc1OC | / | . | . | / | . | / | /
C[C@@H]1CN([C@@H](C)CO)C(=O)CCCn2cc(nn2)CO[C@H]1CN(C)C(=O)NC1CCCCC1 | . | . | . | / | . | / | /
CCOc1ccccc1C(=O)NCC(=O)OCc1csc(CC(=O)Nc2ccc(C)cc2)n1 | . | . | . | . | 36 | . | /
CCOC(=O)CCC(=O)Nc1ccc(S(=O)(=O)Nc2cc(OC)nc(OC)n2)cc1 | . | . | . | . | . | / | /
Nc1ccc(N=Nc2ccccc2)c(N)n1 | . | . | . | . | . | / | /
CC(=O)Oc1cc(C)c(Cl)c2c(OC(C)=O)cc(C(C)=O)c(O)c12 | . | 36 | 24 | / | 68 | 39 | 18
Nc1nc(N)c2cc(CNc3ccc(Cl)c(Cl)c3)ccc2n1 | . | 39 | . | . | 38 | 36 | 46
Cc1[nH]c2ccccc2c1/C=N/NC(=O)CNC(=O)Cc1ccccc1 | . | . | . | . | . | / | /
O=C(NNC(=O)c1cc(O)c(O)c(O)c1)NC1CCCCC1 | . | . | . | . | 31 | . | /
O=C(/C=C/c1ccco1)NC(=S)Nc1ccc(N2CCCC2)cc1 | . | 18 | 25 | . | 37 | . | .
O=C1N=c2ccccc2=C1c1sc(=S)n(-c2ccc(O)cc2)c1O | . | 22 | . | . | 38 | . | .
Clc1cccc(C2Nc3cccc4cccc(c34)N2)c1 | . | . | . | . | . | / | /
CC/C(=C\C(=O)c1ccncc1)Nc1ccc(O)cc1 | 51 | 22 | . | . | 75 | 38 | .
COc1ccccc1-n1c(=O)c2c3c(sc2n2c(=S)[nH]nc12)CCC3 | . | 18 | . | . | 34 | . | .
Cc1cc2cc(CNC(=O)c3ccc(S(=O)(=O)N4CCCCC4)cc3)ccc2n1C | 85 | 35 | . | . | 87 | . | .
SMILES | TCR-CD3 inh | SIAE primary | PRMT1 inh | HTRA1 inh | ABHD4 inh | mABHD4 conf | SIAE inh conf
Cc1ccc(C(=O)CSC2=C(C#N)C(c3ccco3)C3=C(CCCC3=O)N2)cc1 (stereo not given) | . | . | . | . | . | / | /
CN(C)CCCN(C(=O)CCc1ccccc1)c1nc2c(F)cccc2s1 | . | . | . | . | . | / | /
COc1ccc(/C=N/N2C(C)CCCC2C)cc1O (stereo not given) | . | . | . | . | . | / | /
O=C1c2cccc3c(N4CCCCC4)ccc(c23)C(=O)N1c1ccccn1 | . | . | . | . | . | / | /
CN(C)c1ccc(C2NC(=O)c3ccccc3N2)cc1 (stereo not given) | . | . | . | . | . | / | /
COc1cccc(OC[C@@H](O)CN2CCC(C(O)(c3ccccc3)c3ccccc3)CC2)c1 | / | . | . | / | . | / | /
O=C(CN1C(=O)/C(=C2/SC(=S)N(CCS(=O)(=O)O)C2=O)c2ccccc21)Nc1cccc(C(F)(F)F)c1 | . | 22 | . | . | 85 | 93 | 22
Cn1cccc1C(=O)N1CCN(S(=O)(=O)c2ccccc2F)CC1 | / | . | . | / | . | / | /
C#CCCN([C@@H](CC(C)C)C(=O)OC)S(=O)(=O)c1ccccc1Br | / | . | . | / | . | / | /
COc1ccc(Sc2ccccc2CN(C)C)cc1OC | . | . | . | . | . | / | /
COC(=O)/C(=C/Nc1ccccc1)[N+](=O)[O-] | . | . | . | . | . | / | /
CCN(CC)C(=O)c1ncn2c1C(=O)N[C@H](C)C2 | . | . | . | / | . | / | /
O=C(NN=Cc1cc(Br)c(O)c(Br)c1)c1ccccc1NS(=O)(=O)c1cccs1 | . | 19 | . | . | 34 | 33 | .
COC(=O)c1cc(-c2cc3ccccc3o2)c(=O)n2c1CCC2 | / | . | . | / | . | / | /
CCn1c(O)c(C=NCc2ccccc2)sc1=S | . | . | . | . | . | / | /
Cc1cc(C)n(-c2ccc(C(=O)O)cc2)n1 | . | . | . | . | . | / | /
Oc1ccccc1Nc1nc(NCc2ccccc2)c2ccccc2n1 | . | 21 | . | . | 43 | 55 | .
Cc1cc2ccccc2n1CCNC(=O)Cc1cccc2ccccc12 | 68 | 22 | . | . | 46 | . | .
COC(=O)c1cccc(OCC(C)CN2CCC(C(O)(c3ccccc3)c3ccccc3)CC2)c1 (stereo not given) | / | . | . | / | . | / | /
O=C(NNc1nc2c(F)cccc2s1)c1cc(=O)c2ccccc2o1 | . | 18 | . | . | 39 | 30 | .
Cc1ccccc1CS(=O)(=O)Cc1ccc(C(=O)Nc2ccccc2C)o1 | / | . | . | / | . | / | /
COP(=O)(O)C(Cc1ccccc1)NC(=O)OCc1ccccc1 (stereo not given) | / | . | . | / | . | / | /
CC(=O)C1(C(=O)NC2CCCC2)CC(c2ccccn2)=NO1 (stereo not given) | / | . | . | / | . | / | /
O=C(c1cccnc1Cl)N1CCC(Oc2cccnc2)CC1 | / | . | . | / | . | / | /
O=C(O)COc1ccccc1/C=N/NC(=O)c1cc2ccccc2cc1O | . | 48 | . | . | 37 | . | 53
CC(=O)Oc1cccc2c1C(=O)c1c(OC(C)=O)cc(C(=O)O)cc1C2=O | . | . | . | . | 48 | . | /
Nc1cc(Cl)nc(N/N=C/c2c(O)ccc3ccccc23)n1 | . | 19 | . | . | 32 | . | .
